Laboratory results: ChEMBL document CHEMBL1122517, “2-Phenylindoles. Relationship between structure, estrogen receptor affinity, and mammary tumor inhibiting activity in the rat” (1984)
“And” between values parts separate entries of the source, which are not always exact repeats. Equal entries are not always repeated.

What was measured:
[1] = target: T1, Estrogen receptor (Mus musculus) (UniProt O08537+P19785); assay: Anti-uterotrophic activity in mice as uterus dry weight (mg)/body weight (g) *100 at 125 ug dose; format: functional, tissue-based
T1 sequence (O08537 whole entry, looked up): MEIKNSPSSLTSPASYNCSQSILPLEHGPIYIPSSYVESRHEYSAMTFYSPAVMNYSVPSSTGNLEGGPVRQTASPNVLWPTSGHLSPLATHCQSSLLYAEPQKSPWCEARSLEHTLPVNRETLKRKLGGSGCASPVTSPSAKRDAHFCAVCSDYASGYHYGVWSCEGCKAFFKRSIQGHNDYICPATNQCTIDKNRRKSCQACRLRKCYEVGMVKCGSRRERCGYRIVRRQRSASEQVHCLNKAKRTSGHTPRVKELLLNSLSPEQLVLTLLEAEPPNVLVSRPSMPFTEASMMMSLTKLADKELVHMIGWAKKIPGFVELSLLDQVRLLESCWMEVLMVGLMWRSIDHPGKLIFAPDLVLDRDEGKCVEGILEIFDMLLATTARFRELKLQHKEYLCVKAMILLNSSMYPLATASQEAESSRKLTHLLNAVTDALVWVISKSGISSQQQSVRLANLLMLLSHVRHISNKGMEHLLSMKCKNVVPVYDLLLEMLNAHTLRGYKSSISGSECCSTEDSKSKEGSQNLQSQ
T1 sequence (P19785 whole entry, looked up): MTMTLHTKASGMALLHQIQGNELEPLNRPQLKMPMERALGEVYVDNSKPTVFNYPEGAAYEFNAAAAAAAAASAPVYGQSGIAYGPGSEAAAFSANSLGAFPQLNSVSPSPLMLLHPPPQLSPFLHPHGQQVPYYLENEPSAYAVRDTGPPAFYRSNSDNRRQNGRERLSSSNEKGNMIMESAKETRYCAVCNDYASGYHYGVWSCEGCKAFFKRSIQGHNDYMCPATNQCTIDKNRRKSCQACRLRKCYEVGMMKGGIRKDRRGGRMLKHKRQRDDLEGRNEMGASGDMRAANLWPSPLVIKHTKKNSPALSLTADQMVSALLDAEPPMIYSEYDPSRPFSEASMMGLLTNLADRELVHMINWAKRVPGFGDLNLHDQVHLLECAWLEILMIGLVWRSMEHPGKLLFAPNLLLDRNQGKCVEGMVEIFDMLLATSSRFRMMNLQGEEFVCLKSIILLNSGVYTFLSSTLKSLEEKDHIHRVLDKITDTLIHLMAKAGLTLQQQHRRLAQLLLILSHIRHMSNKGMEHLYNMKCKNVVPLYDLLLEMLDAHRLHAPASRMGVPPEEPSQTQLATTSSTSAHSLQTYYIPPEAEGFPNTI
Outline: (§1)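 Immature female NMRI mice, 19 days old, groups of 10, given sc injections on 3 consecutive days. Each injection held 0.4 μg estrone plus the indole dose per animal, in olive oil (50 μL). Killed 24 h after the last injection. Uteri were fixed in Bouin solution, washed, and dried 24 h at 100 °C. Read-out was uterine dry weight (mg)/body weight (g) × 100, mean ± SD.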

[2] = target: T1, Estrogen receptor (Mus musculus); assay: Anti-uterotrophic activity in mice as uterus dry weight (mg)/body weight (g) *100 at 1 ug dose; format: functional, tissue-based; outline: as §1
[3] = target: T1, Estrogen receptor (Mus musculus); assay: Anti-uterotrophic activity in mice as uterus dry weight (mg)/body weight (g) *100 at 25 ug dose; format: functional, tissue-based; outline: as §1
[4] = target: T1, Estrogen receptor (Mus musculus); assay: Anti-uterotrophic activity in mice as uterus dry weight (mg)/body weight (g) *100 at 5 ug dose; format: functional, tissue-based; outline: as §1
[5] = target: T1, Estrogen receptor (Mus musculus); assay: Uterotrophic activity in mice as uterus dry weight (mg)/body weight (g) *100 at 0.2 ug dose; format: functional, tissue-based
Outline: (§2)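 Immature 19-day-old female NMRI mice, groups of 10. Compound dose per animal in olive oil (50 µL) sc on 3 consecutive days. Mice were killed 24 h after the last injection. Uteri were Bouin-fixed 20 h, cleaned, washed with alcoholic LiCl, and dried at 100 °C for 24 h. Effect = uterine dry weight (mg)/body weight (g) ×100; mean ± SD.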

[6] = target: T1, Estrogen receptor (Mus musculus); assay: Uterotrophic activity in mice as uterus dry weight (mg)/body weight (g) *100 at 1 ug dose; format: functional, tissue-based; outline: as §2
[7] = target: T1, Estrogen receptor (Mus musculus); assay: Uterotrophic activity in mice as uterus dry weight (mg)/body weight (g) *100 at 25 ug dose; format: functional, tissue-based; outline: as §2
[8] = target: T1, Estrogen receptor (Mus musculus); assay: Uterotrophic activity in mice as uterus dry weight (mg)/body weight (g) *100 at 5 ug dose; format: functional, tissue-based; outline: as §2
Rattus norvegicus [9] = species: Rattus norvegicus; assay: Change in DMBA-induced mammary carcinoma tumor area in rats at 1.8 mg dose; 47-510; format: functional
Outline: (§3)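 Female Sprague-Dawley rats got one 20 mg DMBA dose by gavage at 50 days old and were palpated twice weekly from day 30. Rats were randomized once tumor area exceeded 140 mm². Dose (per kg) was given sc in olive oil, once daily Monday to Thursday and doubled on Friday. Tumor area was taken from caliper measurements of two perpendicular axes, twice weekly. Change per animal is given as median % and range.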

Rattus norvegicus [10] = species: Rattus norvegicus; assay: Change in body weight of DMBA-induced mammary carcinoma tumor bearing rats at 1.8 mg dose; format: functional
Outline: (§4)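 DMBA-induced tumor-bearing Sprague-Dawley rats (20 mg DMBA by gavage at 50 days old), randomized when tumor area exceeded 140 mm². Dose per kg was given sc in olive oil, single dose daily Monday to Thursday, double dose Friday. Body weight was measured twice weekly. Read-out was % change in body weight.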

Rattus norvegicus [11] = species: Rattus norvegicus; assay: (§5) Change in DMBA-induced mammary carcinoma tumor area in rats at 1.8 mg dose; format: functional; outline: as §3
[12] = target: T1, Estrogen receptor (Mus musculus); assay: Percentage inhibition of uterotrophic activity at 125 ug dose; format: functional
Outline: (§6)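 Antiuterotrophic test in immature 19-day-old female NMRI mice (n=10), dosed sc on 3 consecutive days with 0.4 µg estrone per animal per day plus compound in olive oil. Uterine dry weight/body weight ×100 was read 24 h after the last dose. Inhibition % = 100 − [(E_S,T − E_V)/(E_S − E_V)]×100.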

[13] = target: T1, Estrogen receptor (Mus musculus); assay: Percentage inhibition of uterotrophic activity at 5 ug dose; format: functional; outline: as §6
Rattus norvegicus [14] = species: Rattus norvegicus; assay: Percent unchanged DMBA-induced mammary carcinoma tumors in rats at 1.8 mg dose; format: functional
Outline: (§7)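 Female Sprague-Dawley rats, 50 days old, given a single 20 mg DMBA dose in 1 mL olive oil by gavage. Rats were palpated twice weekly from day 30, and those without tumors by day 70 were discarded. Rats were randomized once tumor area exceeded 140 mm². Drug dose was per kg in olive oil (1 mL/kg) sc, single dose Mon–Thu and double dose Fri. Tumor area (caliper, two perpendicular axes) and body weight were measured twice weekly.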

Rattus norvegicus [15] = species: Rattus norvegicus; assay: Number of DMBA-induced mammary carcinoma tumors in rats at 1.8 mg dose; format: functional
Outline: (§8)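 DMBA-induced tumors in Sprague-Dawley rats, entered when tumor area exceeded 140 mm². Dose per kg was given sc in olive oil, daily Monday to Thursday with a double dose Friday. Tumors were measured by calipers twice weekly. Tumor number was counted at the start of the test. Complete remission meant the tumor was no longer palpable. Partial remission meant reduction to ≤50% of initial size. New tumor appearance was recorded.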

Rattus norvegicus [16] = species: Rattus norvegicus; assay: Formation of new DMBA-induced mammary carcinoma tumors in rats at 1.8 mg dose; format: functional; outline: as §8
Rattus norvegicus [17] = species: Rattus norvegicus; assay: as §5; format: functional; outline: as §3; remark: listed apart in the source
Rattus norvegicus [18] = species: Rattus norvegicus; assay: Percent progressive DMBA-induced mammary carcinoma tumors in rats at 1.8 mg dose; format: functional; outline: as §7
Rattus norvegicus [19] = species: Rattus norvegicus; assay: Partial remission (%) of DMBA-induced mammary carcinoma tumors in rats at 1.8 mg dose; format: functional; outline: as §8
[20] = target: T1, Estrogen receptor (Mus musculus); assay: Percentage inhibition of uterotrophic activity at 25 ug dose; format: functional; outline: as §6
[21] = target: T1, Estrogen receptor (Mus musculus); assay: Percentage inhibition of uterotrophic activity at 1 ug dose; format: functional; outline: as §6
[22] = target: T1, Estrogen receptor (Mus musculus); assay: Uterotrophic activity in mice as uterus dry weight (mg)/body weight (g) *100 at 125 ug dose; format: functional, tissue-based; outline: as §2
Rattus norvegicus [23] = species: Rattus norvegicus; assay: Change in DMBA-induced mammary carcinoma tumor area in rats at 5.1 mg dose; format: functional; outline: as §3
Rattus norvegicus [24] = species: Rattus norvegicus; assay: Change in DMBA-induced mammary carcinoma tumor area in rats at 5.1 mg dose; -44-333; format: functional; outline: as §3
Rattus norvegicus [25] = species: Rattus norvegicus; assay: Change in body weight of DMBA-induced mammary carcinoma tumor bearing rats at 1.7 mg dose; format: functional; outline: as §4
Rattus norvegicus [26] = species: Rattus norvegicus; assay: Change in body weight of DMBA-induced mammary carcinoma tumor bearing rats at 5.1 mg dose; format: functional; outline: as §4
Rattus norvegicus [27] = species: Rattus norvegicus; assay: Change in DMBA-induced mammary carcinoma tumor area in rats at 1.7 mg dose; format: functional; outline: as §3
Rattus norvegicus [28] = species: Rattus norvegicus; assay: Change in DMBA-induced mammary carcinoma tumor area in rats at 1.7 mg dose; 318-1054; format: functional; outline: as §3
Rattus norvegicus [29] = species: Rattus norvegicus; assay: Complete remission (%) of DMBA-induced mammary carcinoma tumors in rats at 5.1 mg dose; format: functional; outline: as §8
Rattus norvegicus [30] = species: Rattus norvegicus; assay: Percent unchanged DMBA-induced mammary carcinoma tumors in rats at 5.1 mg dose; format: functional; outline: as §7
Rattus norvegicus [31] = species: Rattus norvegicus; assay: Percent unchanged DMBA-induced mammary carcinoma tumors in rats at 1.7 mg dose; format: functional; outline: as §7
Rattus norvegicus [32] = species: Rattus norvegicus; assay: Number of DMBA-induced mammary carcinoma tumors in rats at 1.7 mg dose; format: functional; outline: as §8
Rattus norvegicus [33] = species: Rattus norvegicus; assay: Number of DMBA-induced mammary carcinoma tumors in rats at 5.1 mg dose; format: functional; outline: as §8
Rattus norvegicus [34] = species: Rattus norvegicus; assay: Formation of new DMBA-induced mammary carcinoma tumors in rats at 5.1 mg dose; format: functional; outline: as §8
Rattus norvegicus [35] = species: Rattus norvegicus; assay: Formation of new DMBA-induced mammary carcinoma tumors in rats at 1.7 mg dose; format: functional; outline: as §8
Rattus norvegicus [36] = species: Rattus norvegicus; assay: Percent progressive DMBA-induced mammary carcinoma tumors in rats at 5.1 mg dose; format: functional; outline: as §7
Rattus norvegicus [37] = species: Rattus norvegicus; assay: Partial remission (%) of DMBA-induced mammary carcinoma tumors in rats at 1.7 mg dose; format: functional; outline: as §8
Rattus norvegicus [38] = species: Rattus norvegicus; assay: Percent progressive DMBA-induced mammary carcinoma tumors in rats at 1.7 mg dose; format: functional; outline: as §7
Rattus norvegicus [39] = species: Rattus norvegicus; assay: Partial remission (%) of DMBA-induced mammary carcinoma tumors in rats at 5.1 mg dose; format: functional; outline: as §7

| SMILES | Anti-uterotrophic effect [1] | Anti-uterotrophic effect [2] | Anti-uterotrophic effect [3] | Anti-uterotrophic effect [4] | Uterotrophic effect [6] | Uterotrophic effect [7] | Uterotrophic effect [8] | inhibition [12] | inhibition [13] | inhibition [20] | inhibition [21] | Uterotrophic effect [22] | further results |
| --- | --- | --- | --- | --- | --- | --- | --- | --- | --- | --- | --- | --- | --- |
| CCCn1c(-c2ccc(OC(C)=O)cc2)c(C)c2cc(OC(C)=O)ccc21 | 29.3 | 45.2 | 29.8 | 40.3 | 21.7 | 28.5 | 23 | 67% | 37% | 66% | 24% |  | Uterotrophic effect [5]: 16.7; Change of tumor area (Rattus norvegicus [9]): 47%; Change of body weight (Rattus norvegicus [10]): 2%; Change of tumor area (Rattus norvegicus [11]): 198%; Static tumors (Rattus norvegicus [14]): 30%; No. of tumors (Rattus norvegicus [15]): 34; New tumors (Rattus norvegicus [16]): 27; Change of tumor area (Rattus norvegicus [17]): 198%; Progressed tumors (Rattus norvegicus [18]): 55%; Partial remission (Rattus norvegicus [19]): 8% |
| CC(=O)Oc1ccc(-c2c(C)c3cc(OC(C)=O)ccc3n2C)cc1 | 28.8 | 40 | 36.6 | 39.2 | 13.7 | 16.1 | 14.6 | 62% | 35% | 42% | 33% | 20.9 | Change of tumor area (Rattus norvegicus [23]): 9% and 18%; Change of tumor area (Rattus norvegicus [24]): -44%; Change of body weight (Rattus norvegicus [25]): 2%; Change of body weight (Rattus norvegicus [26]): 0%; Change of tumor area (Rattus norvegicus [27]): 577%; Change of tumor area (Rattus norvegicus [28]): 318%; Complete remission (Rattus norvegicus [29]): 32%; Static tumors (Rattus norvegicus [30]): 19%; Static tumors (Rattus norvegicus [31]): 15%; No. of tumors (Rattus norvegicus [32]): 29; No. of tumors (Rattus norvegicus [33]): 37; New tumors (Rattus norvegicus [34]): 37; New tumors (Rattus norvegicus [35]): 38; Progressed tumors (Rattus norvegicus [36]): 39%; Partial remission (Rattus norvegicus [37]): 6%; Progressed tumors (Rattus norvegicus [38]): 70%; Partial remission (Rattus norvegicus [39]): 10% |
| CCn1c(-c2cccc(OC(C)=O)c2)c(C)c2ccc(OC(C)=O)cc21 | 37.4 | 46.9 | 40.6 | 41.7 | 15.2 | 30.2 | 17.2 | 26% | 11% | 15% |  | 39.1 |  |
